Compound activity (PubChem BioAssay)
Hits are enriched below; roughly 4.8% of the tested compounds scored in any of these assays.
ALR inh: inhibitors of human sulfhydryl oxidase ALR | P55789 | purified ALR, DTT oxidation, H2O2 HRP-luminol luminescence | inhibition, % (no concentration beside the values) | 3.8% of 290,000 active | AID 485317;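 active = mean replicate inhibition above about 79%, with every replicate also reaching it, limit read from the data; inconclusive = only one of the two criteria met; inactive = mean below limit and not every replicate reaching it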
Calb FLC: C. albicans growth modulation with fluconazole. C. albicans CaCi-2 (fluconazole-resistant clinical isolate) + fluconazole, Alamar Blue growth, 48 h. growth inhibition, % (concentration not given with the values). 0.57% of 300,000 active. AID 1979;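 active = growth inhibition above about 58% in most replicates, limit read from the data, passing the limit was not always enough; inconclusive = exactly half the replicates above a set limit; inactive = most replicates below a set limit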;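 also: all wells also contain fluconazole at 8 µg/ml as a sub-toxic cotreatment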
ATG4B inh: ATG4B (human) cysteine protease inhibition. Q9Y4P1. ATG4B cleavage of LC3-PLA2, NBD-HPC fluorescence, 1 h. inhibition, % at 8.33 µM. 0.51% of 340,000 active. AID 504462; in the data active = inhibition above about 40%
Target sequence (Q9Y4P1 whole entry, looked up): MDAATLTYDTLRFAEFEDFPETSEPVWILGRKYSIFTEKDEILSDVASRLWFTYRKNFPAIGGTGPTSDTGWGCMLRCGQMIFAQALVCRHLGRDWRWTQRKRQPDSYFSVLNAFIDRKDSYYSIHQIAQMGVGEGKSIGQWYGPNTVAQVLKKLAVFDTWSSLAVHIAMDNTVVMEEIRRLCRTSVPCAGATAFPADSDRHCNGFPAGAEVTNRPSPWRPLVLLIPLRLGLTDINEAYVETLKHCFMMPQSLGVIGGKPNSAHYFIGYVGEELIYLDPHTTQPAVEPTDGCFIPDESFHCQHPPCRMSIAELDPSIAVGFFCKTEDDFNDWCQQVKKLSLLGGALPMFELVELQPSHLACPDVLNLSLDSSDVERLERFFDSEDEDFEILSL
NLRP3 yeast inh: blocks the NALP3 inflammasome reconstituted in yeast | inhibition, % at 10 µM | AID 2825 | Yeast reconstituted NLRP3/ASC/caspase-1, beta-gal luminescence, 24 h | 0.39% of 330,000 active;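 active = inhibition of 50% or more; inactive = inhibition below 50%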
NALP1 yeast inh: inhibitors of NALP1 inflammasome in yeast; inhibition, % at 10 µM; 0.61% of 280,000 active; S. cerevisiae NALP1/ASC/caspase-1 growth, X-gal OD620, 72 h; in the data active = inhibition mostly above about 24%, no sharp cut-off; inactive = mostly below about 32%
UCH37 DUB inh: blocks the human deubiquitinase UCH37; purified proteasome/UCH37, Ub-AMC cleavage fluorescence; inhibition, % (no concentration beside the values); 0.33% of 330,000 active;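 active = mean inhibition over replicate wells above about 20%, limit read from the data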
Target sequence (Q9Y5K5 whole entry, looked up): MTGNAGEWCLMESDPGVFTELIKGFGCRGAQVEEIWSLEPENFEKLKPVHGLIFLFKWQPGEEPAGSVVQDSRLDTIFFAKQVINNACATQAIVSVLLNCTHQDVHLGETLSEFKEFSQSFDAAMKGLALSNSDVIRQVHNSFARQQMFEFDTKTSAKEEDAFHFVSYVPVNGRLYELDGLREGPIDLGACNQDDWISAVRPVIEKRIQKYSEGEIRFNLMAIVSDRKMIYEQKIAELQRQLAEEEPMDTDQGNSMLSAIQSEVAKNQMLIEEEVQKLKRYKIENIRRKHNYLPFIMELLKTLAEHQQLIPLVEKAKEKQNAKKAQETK
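Material: Human UCH37 enzyme supplied as purified proteasome complex | Schedule: 30 min preincubation with enzyme, 25 min cleavage at room temperature | Detection: AMC fluorescence 355/460 nm | Measure: % inhibition of Ub-AMC cleavage fluorescence | Controls: Wells without proteasome as full block, compound-free enzyme plus substrate as uninhibited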
Large screens that a line does not name were inactive.

COc1ccc(CCNC(=O)c2c[nH]c3ccccc3c2=O)cc1OC	none
COc1ccc(C(=O)NCC(=O)NN=Cc2ccc([N+](=O)[O-])s2)cc1OC	none (no result: ALR inh, Calb FLC, ATG4B inh, NLRP3 yeast inh, NALP1 yeast inh)
O=c1oc2ccccc2cc1-c1csc(NN=C2CCCC2)n1	ALR inh 97.9
O=C(NN=C(CC(=O)c1cccs1)C(F)(F)F)c1ccc(O)cc1	none (no result: ALR inh, Calb FLC, ATG4B inh, NLRP3 yeast inh, NALP1 yeast inh)
COc1ccc(N=c2scc(-c3ccc(OC)cc3)n2CCO)cc1	ALR inh 86
CCOc1cc(/C=C2/SC(=S)NC2=O)ccc1OC(=O)c1ccco1	ALR inh 97.9
ON=CCCn1c(=S)sc2ccccc21	none (no result: ALR inh, Calb FLC, ATG4B inh, NLRP3 yeast inh, NALP1 yeast inh)
CC(=O)N1CCN(C(=O)c2ccc(C)c(S(=O)(=O)N3CCCCC3)c2)CC1	none (no result: ALR inh, Calb FLC, NALP1 yeast inh)
COc1ccc(C(NC(C)=O)c2cc(Cl)c3cccnc3c2O)cc1 (centres undefined)	none
C=CCc1c(C)nc(-c2ccccc2)nc1Nc1ccc(O)cc1	ALR inh 99.0
CCn1c(C)nc2cc(C(=O)NNC(=S)Nc3ccc(F)cc3)ccc21	none
Cc1n[nH]c(=O)c2c(NC(=O)CSc3nn(-c4ccccc4)c(=S)s3)oc(C)c12	ALR inh 99 (no result: NALP1 yeast inh)
COc1ccc(N(CC(=O)Nc2ccccc2C(N)=O)S(=O)(=O)c2ccc(C)c([N+](=O)[O-])c2)cc1	Calb FLC 95.2 (no result: ALR inh)
c1ccc2sc(SCSc3nc4ccccc4s3)nc2c1	none
CNC(=O)N(O)C1N(/N=C/c2ccc(N(C)C)cc2)C(=S)SC1(C)C (centres undefined)	ALR inh 98.5 (no result: UCH37 DUB inh)
CCCCN(C)C=Nc1c(C#N)cnn1-c1ccc(C)cc1	none (no result: ALR inh, Calb FLC, ATG4B inh, NLRP3 yeast inh, NALP1 yeast inh)
COc1ccc(N(CC(=O)NN=Cc2ccc(F)cc2)S(=O)(=O)c2ccccc2)cc1	none (no result: ALR inh, Calb FLC, ATG4B inh, NLRP3 yeast inh, NALP1 yeast inh)
CC(C)CCN1C(=O)c2ccc(C(=O)Nc3ccc(Br)cc3C(=O)O)cc2C1=O	Calb FLC 82.4
Cc1ccc(CSc2ncnc3ccccc23)cc1	none
CCCCCC[n+]1c(-c2ccccc2)csc1Nc1ccccc1	none
C(=N\Nc1nc2ccccc2s1)/c1cccs1	ALR inh 89.0 (no result: UCH37 DUB inh)
CN(Cc1c(C(=O)NN=Cc2cccs2)nnn1-c1nonc1N)c1ccccc1	none (no result: ALR inh, Calb FLC, ATG4B inh, NLRP3 yeast inh, NALP1 yeast inh)
COc1cc(CNc2ccc(N3CCN(C(C)=O)CC3)cc2)ccc1OCc1ccc(F)cc1	ALR inh 99 (no result: NLRP3 yeast inh)
O=C(CCC(=O)Nc1ccc(F)cc1)N/N=C/c1ccc(O)cc1	ALR inh 99 (no result: UCH37 DUB inh)
CCN(CC)CCC(=O)N1c2ccccc2Sc2ccc(Cl)cc21	none (no result: NALP1 yeast inh)
COc1cc(C(N)=O)cc(Br)c1OC	none
O=[N+]([O-])c1ccc(CNc2ccc(F)cc2)s1	ALR inh 98.7
Cc1ccc(S(=O)(=O)NNC(=O)c2sccc2-n2cccc2)cc1	none
Cc1ccc(/C=C/C(=O)c2ccccc(=O)c2O)cc1C	ALR inh 96, Calb FLC 99 (no result: NLRP3 yeast inh)
CC(=O)NC(c1ccc(C)cc1)c1cc([N+](=O)[O-])c2cccnc2c1O (centres undefined)	Calb FLC 109
CCOc1cc(/C=N/NC(N)=O)cc(Br)c1OCc1ccccc1	none (no result: NALP1 yeast inh, UCH37 DUB inh)
CC(=NNc1ccccc1)c1cccc(N)c1	none (no result: ALR inh, Calb FLC, ATG4B inh, NLRP3 yeast inh, NALP1 yeast inh)
COc1ccc(OC)c(/C=N\NC(=O)c2ccc(-c3ccccc3)cc2)c1	none (no result: UCH37 DUB inh)
COc1ccc(CC(=O)NN=C(C)CC(=O)Nc2cccc(F)c2)cc1	none (no result: ALR inh, Calb FLC, ATG4B inh, NLRP3 yeast inh, NALP1 yeast inh)
O=C(CSc1ncnc2sc3c(c12)CCC3)NCC1CCCO1 (centres undefined)	none (no result: Calb FLC)
CC(Cn1cnc([N+](=O)[O-])n1)=NNC(=O)c1ccncc1	none (no result: ALR inh, Calb FLC, ATG4B inh, NLRP3 yeast inh, NALP1 yeast inh)
COc1cc(-c2cc(-c3ccc(O)cc3)nc(N)c2C#N)ccc1O	ALR inh 97
COc1ccc(NC(=O)COc2ccc(C=NO)cc2OC)cc1	none (no result: ALR inh, Calb FLC, ATG4B inh, NLRP3 yeast inh, NALP1 yeast inh)
C=CCN=C1NN=C(c2cc(C)n(CCOC)c2C)CS1	none (no result: NALP1 yeast inh)
Nc1ccc(S(=O)(=O)c2cccc(N)c2)cc1	none
CC(=O)Oc1ccc(C(=O)OCC(=O)c2c(N)n(C)c(=O)n(C)c2=O)cc1OC(C)=O	ALR inh 98.7
CS/C(N)=N/N=Cc1ccc([N+](=O)[O-])cc1	none (no result: ALR inh, Calb FLC, ATG4B inh, NLRP3 yeast inh, NALP1 yeast inh)
C=CCN1CCc2cc(O)c(O)cc2C(c2ccccc2)C1 (centres undefined)	ALR inh 98 (no result: Calb FLC, NALP1 yeast inh)
CC(=O)SC(C[N+](=O)[O-])c1cn(C(C)=O)c2ccccc12 (centres undefined)	ALR inh 100.1, Calb FLC 111.6 (no result: UCH37 DUB inh)
CCOC(=O)C(=NNc1ccc(Cl)cc1)c1csc(Nc2ccccc2)n1	none (no result: ALR inh, Calb FLC, ATG4B inh, NLRP3 yeast inh, NALP1 yeast inh)
COc1ccc(/C=C2\N=C(SC)NC2=O)cc1	Calb FLC 90.4 (no result: ALR inh)
CC(=NNS(=O)(=O)c1ccc(C)cc1)[C@H]1C[C@@H]1c1ccccc1	none (no result: ALR inh, Calb FLC, ATG4B inh, NLRP3 yeast inh, NALP1 yeast inh)
CCOc1ccc(C(=O)NNC2CC(=O)N(Cc3ccc(Cl)cc3)C2=O)cc1OC (centres undefined)	ALR inh 97.3
C=CCc1cccc(C=NNC(=O)C[n+]2ccccc2)c1O	none (no result: ALR inh, Calb FLC, ATG4B inh, NLRP3 yeast inh, NALP1 yeast inh)
COc1cccc(C(=O)O/N=C(\N)Cc2ccc(Cl)cc2)c1	NALP1 yeast inh 77.3
S=c1[nH]ncn1/N=C/c1ccc(N2CCOCC2)cc1	ALR inh 98.5 (no result: UCH37 DUB inh)
COc1ccc(NCc2ccc([N+](=O)[O-])s2)cc1	ALR inh 98.8, NALP1 yeast inh 62.5
CC1(C)CC(=O)C2=C(C1)c1c(ccc3ccccc13)NC2c1cc([N+](=O)[O-])cc([N+](=O)[O-])c1O (centres undefined)	Calb FLC 111
COc1ccc(C=NNC(=O)CNC(=O)C2COc3ccccc3O2)cc1[N+](=O)[O-] (centres undefined)	none (no result: ALR inh, Calb FLC, ATG4B inh, NLRP3 yeast inh, NALP1 yeast inh)
CC(=O)N1CCN(c2ccc(NCc3cccc(C)c3)cc2)CC1	ALR inh 99 (no result: Calb FLC, NALP1 yeast inh)
